Results collected from several papers.
Protocols differ between the studies behind these lines.
Target: Insulin receptor-related protein (INSRR, Homo sapiens, UniProt P14616)

Structure (SMILES) | assay | setting | quantity | value
N#CCCc1ccc2c(c1)-c1[nH]c3ccc([N+](=O)[O-])cc3c1CC(=O)N2 | cell-free assay | 0.5 µM | remaining signal | 99.2%
CC(=O)N1CCC(c2ccc(C(=O)NC(=N)N)cc2C(F)(F)F)CC1 | cell-free assay, competition with immobilised ligand | 1 µM | remaining binding | 100%
CN1CC(Oc2cnc(C#N)cc2-c2ccn3nc(NC(=O)C4CC4)cc3c2)C1 | enzyme activity, inhibitor | 1 µM | inhibition | -4%
COc1cc2nccc(Oc3ccc(NC(=O)c4c5n(n(-c6ccc(F)cc6)c4=O)CCCC5)cc3)c2cc1OC | enzyme activity, inhibitor | 0.1 µM | inhibition | 5%
COc1cc2ncnc(Nc3ccc(Oc4ccccc4)cc3C)c2cc1OC | enzyme activity, inhibitor | 1 µM | inhibition | 3%
CC(C)CC(=O)N1CCc2nc(-c3ccc(Br)cc3)nc(N(C)Cc3ccccc3)c2C1 | cell-free assay, competition with immobilised ligand | 0.1 µM | remaining binding | 100%
CCCS(=O)(=O)Nc1ccc(F)c(C(=O)c2c[nH]c3ncc(-c4ccc(Cl)cc4)cc23)c1F | enzyme activity, inhibitor | 1 µM | inhibition | < 10%
CC(C)(C)c1nc2c(s1)c1nc(N)ncc1c1ccc(NS(=O)(=O)c3c(F)cccc3F)c(F)c12 | enzyme activity, inhibitor, radiometric | 1 µM | remaining activity | 107%
CN(C)c1ncnc(-c2ccc3nc(Nc4cc(CN5CCN(C(=O)CC(F)(F)F)CC5)ccn4)[nH]c3c2)c1Cl | cell-free assay, competition with immobilised ligand | 1 µM | remaining binding | 95%
CCCOc1ccc(OC)c(F)c1C(=O)c1ccc(C(=O)N[C@@H]2CNC[C@H]2NC(=O)c2ccc3[nH]ncc3c2)cc1 | enzyme activity, inhibitor | 10 µM | remaining activity | 87%
Cc1ccc(C(=O)Nc2ccc(CN3CCN(C)CC3)c(C(F)(F)F)c2)cc1C#Cc1cnc2cccnn12 | cell-free assay | 23.5 nM | remaining signal | 100%
COc1cc(Nc2cnc(C#N)c(O[C@H](C)CN(C)C)n2)ncc1-c1cnn(C)c1 | enzyme activity, inhibitor, radiometric | 10 µM | remaining activity | 89%
Nc1ncnc2occ(-c3ccc(NC(=O)Nc4cc(C(F)(F)F)ccc4F)cc3)c12 | cell-free assay | 20 µM | remaining signal | 0.85%
O=C(Nc1cnn(-c2csc(C(=O)NC3COC3)c2)c1)Nc1ccccc1Cl | enzyme activity, inhibitor | 5 µM | remaining activity | 96%
CC/C(=N\NC(=O)NCc1cccc(O)c1)c1ccc(O)c(C)c1O | enzyme activity, inhibitor | 0.1 µM | inhibition | 1.7%
Cc1ccc(Nc2nccc(N(C)c3ccc4c(C)n(C)nc4c3)n2)cc1S(N)(=O)=O | enzyme activity, inhibitor | 0.3 µM | inhibition | -22%
CN(C)CC#Cc1ccc(OCCCc2sc(N3CCc4cccc(C(=O)Nc5nc6ccccc6s5)c4C3)nc2C(=O)O)c(F)c1 | cell-free assay, competition with immobilised ligand | 1 µM | remaining binding | 90%
COc1ccc(COc2ccc(Cc3cnc(N)nc3N)cc2OC)cc1 | cell-free assay | 0.5 µM | remaining signal | 99.4%
CCOC(=O)c1cc2cc(-c3cc(C(=O)NCc4ccc(C(=O)O)cc4)nn3C)ccc2[nH]1 | cell-free assay, competition with immobilised ligand | 0.1 µM | remaining binding | 77%
COc1cc(Cl)c(C(=O)N[C@@H](CN[C@H]2CC[C@@H](N)CC2)Cc2ccc(C#N)cc2)cc1-c1ccc(CN[C@H](C)c2ccc(C)cc2)o1 | enzyme activity, inhibitor | 1 µM | remaining activity | 98%
Nc1nc(Nc2ccccc2)sc1C(=O)c1c(F)cccc1F | enzyme activity, inhibitor | 10 µM | remaining activity | 24%
COc1cc(-c2cn(C3CCc4c(F)cccc4N(CC(F)(F)F)C3=O)nn2)ccc1-n1cnc(C)c1 (stereo not shown) | cell-free assay, competition with immobilised ligand | 1 µM | remaining binding | 100%
CNC(=O)c1cc(Oc2ccc(NC(=O)Nc3ccc(Cl)c(C(F)(F)F)c3)cc2)ccn1 | enzyme activity, inhibitor | 10 µM | inhibition | 8%
O=C(Nc1cccnn1)N1CCC(=Cc2cccc(Oc3ccc(C(F)(F)F)cn3)c2)CC1 | cell-free assay, competition with immobilised ligand | 1 µM | remaining binding | 100%
CCN(CC)CCNC(=O)c1c(C)[nH]c(/C=C2\C(=O)Nc3ccc(F)cc32)c1C | enzyme activity, inhibitor | 0.3 µM | inhibition | 25%
Cn1c(=O)n(-c2ccc(C(C)(C)C#N)cc2)c2c3cc(-c4cnc5ccccc5c4)ccc3ncc21 | enzyme activity, inhibitor | 10 µM | remaining activity | 80%
CC1=C(C#N)C(c2ccc3c(c2)c(NC(=O)c2ccccc2C)nn3C)C(C#N)=C(C)N1 | cell-free assay, competition with immobilised ligand | 1 µM | remaining binding | 100%
CC(C)(C)C(=O)c1sc(NC2CCCCC2)nc1N | enzyme activity, inhibitor | 10 µM | remaining activity | 93%
